Measured values reported in ChEMBL document CHEMBL2057196, “Discovery of a novel class of potent human deoxyuridine triphosphatase inhibitors remarkably enhancing the antitumor activity of thymidylate synthase inhibitors” (J Med Chem, 2012).

Key:
[1] = target: T1, Deoxyuridine 5'-triphosphate nucleotidohydrolase, mitochondrial (Homo sapiens, UniProt P33316); experiment: Inhibition of human dUTPase assessed as production of [5-3H]dUMP from [5-3H]dUTP after 15 mins measured by HPLC analysis
T1 sequence (P33316 whole entry): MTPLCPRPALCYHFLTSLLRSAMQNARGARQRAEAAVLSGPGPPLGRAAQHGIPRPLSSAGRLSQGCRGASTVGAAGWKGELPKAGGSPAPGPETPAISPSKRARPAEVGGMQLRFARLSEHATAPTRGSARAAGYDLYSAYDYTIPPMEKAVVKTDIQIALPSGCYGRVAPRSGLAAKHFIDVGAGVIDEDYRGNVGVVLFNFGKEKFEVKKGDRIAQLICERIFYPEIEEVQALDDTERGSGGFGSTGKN

[2] = Potentiation of antiproliferative activity of FdUrd against human HeLaS3 cells assessed as compound concentration causing 50% reduction in 1 uM FdUrd T/C value after 24 hrs by crystal violet assay; assay type: functional, cell-based, HeLa S3
Summary of the method: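 HeLa S3 cells seeded at 1500 cells/well and pre-incubated 24 h. Compound (1–100 μM) or DMSO added together with FdUrd (1 μM) for 24 h. Thymidine (30 μM) then added for a further 48 h. Crystal violet read-out at OD540. EC50 is the concentration that halves the FdUrd T/C (%), taken from the curve. Mean of three independent assays ± SD.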

MX1 [3] = experiment: Antitumor activity against human MX1 cells xenografted in Balb/c-A JcL-nu mouse assessed as tumor volume at 15 mg/kg/day by continuous infusion for 14 days measured on day 15 (reference value: 2048 +/- 693.7 mm3); assay type: functional
Summary of the method: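 Five-week-old Balb/cA JcL-nu mice with MX-1 human breast carcinoma fragments (~2 mm) implanted sc by trocar, tumour maintained by sc serial transplantation. 5-FU given by continuous infusion via osmotic pump for 14 days; vehicle 2.5% DMA, 2.5% Tween 80, 10% Cremophor, 0.5% HPMC. Tumour size measured twice weekly; TV = length × width² × 0.5, read on day 15.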

MX1 [4] = experiment: Antitumor activity against human MX1 cells xenografted in Balb/c-A JcL-nu mouse assessed as tumor volume at 15 mg/kg/day by continuous infusion for 14 days measured on day 15 relative to control (reference value: 11.4 +/- 3.74); assay type: functional
MX1 [5] = experiment: Antitumor activity against human MX1 cells xenografted in Balb/c-A JcL-nu mouse assessed as tumor growth inhibition at 15 mg/kg/day by continuous infusion for 14 days measured on day 15 relative to control; assay type: functional; details: read-out: GI
[6] = AUCt in Balb/c-A mouse at 50 mg/kg, po in a solution containing 2.5% DMA, 2.5% Tween 80 and 10% cremophor EL; assay type: ADME, organism-based; parameters: dose 50 mg/kg, route oral; details: plasma
Summary of the method: (§1)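 Male Balb/c-A mice aged 6–9 weeks (n = 2), single oral dose; plasma drug levels measured by UPLC.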

[7] = Cmax in Balb/c-A mouse at 50 mg/kg, po in a solution containing 2.5% DMA, 2.5% Tween 80 and 10% cremophor EL; assay type: ADME, organism-based; parameters: dose 50 mg/kg, route oral; details: in vivo; summary of the method: as §1
[8] = Half life in Balb/c-A mouse at 50 mg/kg, po in a solution containing 2.5% DMA, 2.5% Tween 80 and 10% cremophor EL; assay type: ADME, organism-based; parameters: dose 50 mg/kg, route oral; details: in vivo; summary of the method: as §1
[9] = Tmax in Balb/c-A mouse at 50 mg/kg, po in a solution containing 2.5% DMA, 2.5% Tween 80 and 10% cremophor EL; assay type: ADME, organism-based; parameters: dose 50 mg/kg, route oral; details: in vivo; summary of the method: as §1
MX1 [10] = experiment: Antitumor activity against human MX1 cells xenografted in Balb/c-A JcL-nu mouse assessed as tumor volume at 300 mg/kg/day, po for 14 days measured on day 15 (reference value: 2048 +/- 693.7 mm3); assay type: functional
Summary of the method: (§2)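 Five-week-old Balb/cA JcL-nu mice given sc MX-1 tumor fragments (~2 mm) by trocar. Treatment for 14 days: 5-FU 15 mg/kg/day by osmotic-pump continuous infusion, and/or oral compound. Vehicle was 2.5% DMA, 2.5% Tween 80, 10% Cremophor, 0.5% HPMC. Tumor size and body weight measured twice weekly. TV = length × width² × 0.5. RTV = TV day 15/day 0. IR = (1 − treated/control mean RTV) × 100.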

MX1 [11] = experiment: Antitumor activity against human MX1 cells xenografted in Balb/c-A JcL-nu mouse assessed as decrease in tumor volume at 300 mg/kg/day, po for 14 days measured on day 15 relative to control (reference value: 11.4 +/- 3.74); assay type: functional; summary of the method: as §2
MX1 [12] = experiment: Antitumor activity against human MX1 cells xenografted in Balb/c-A JcL-nu mouse assessed as tumor growth inhibition at 300 mg/kg/day, po for 14 days measured on day 15 relative to control; assay type: functional; details: read-out: GI; summary of the method: as §2
MX1 [13] = experiment: Potentiation of antitumor activity of 5-Fu against human MX1 cells xenografted in Balb/c-A JcL-nu mouse assessed as tumor volume at 300 mg/kg/day, po for 14 days measured on day 15 (reference value: 2048 +/- 693.7 mm3); assay type: functional; summary of the method: as §2
MX1 [14] = experiment: Potentiation of antitumor activity of 5-Fu against human MX1 cells xenografted in Balb/c-A JcL-nu mouse assessed as decrease in tumor volume at 300 mg/kg/day, po for 14 days measured on day 15 relative to control (reference value: 11.4 +/- 3.74); assay type: functional; summary of the method: as §2
MX1 [15] = experiment: Potentiation of antitumor activity of 5-Fu against human MX1 cells xenografted in Balb/c-A JcL-nu mouse assessed as tumor growth inhibition at 300 mg/kg/day, po for 14 days measured on day 15 relative to control; assay type: functional; details: read-out: GI; summary of the method: as §2
Mus musculus = experiment: Toxicity in Balb/c-A JcL-nu mouse bearing human MX1 cells assessed as decrease in body weight at 300 mg/kg/day, po administered for 15 days and co-treated with 5-Fu; assay type: organism-based; parameters: route oral; details: in vivo, 336 h, in the assay text read “for 14 days” for “for 15 days”; summary of the method: as §2
[16] = Antiproliferative activity against human HeLaS3 cells after 72 hrs by crystal violet assay; details: HeLa S3, 72 h
[17] = Antiproliferative activity against human HeLaS3 cells at 30 uM after 72 hrs by crystal violet assay; assay type: functional, HeLa S3
Summary of the method: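 HeLa S3 cells grown in RPMI1640 with 10% FBS, seeded at 1500 cells/well and left 24 h at 37 °C, 5% CO2. Compound (1–100 μM) or DMSO vehicle added, then 72 h incubation. Growth read by crystal violet staining, OD540. […] Average of three independent assays.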

[18] = Inhibition of Escherichia coli dUTPase
[19] = Homo sapiens, HeLa S3, 24 h, read-out: EC50

## COc1cc(C)ccc1S(=O)(=O)NC(C)(C)CCCOCn1ccc(=O)[nH]c1=O
[1]
  IC50: 19.5 µM
[2]; [19]
  EC50: 14.1 µM

## COc1cccc(S(=O)(=O)NC(C)(C)CCCOCn2ccc(=O)[nH]c2=O)c1
[1]
  IC50: 1.2 µM
[2]; [19]
  EC50: 1.1 µM

## CC(C)(CCCOCn1ccc(=O)[nH]c1=O)NS(=O)(=O)c1ccc(Cl)cc1
[1]
  IC50: 5.7 µM
[2]; [19]
  EC50: 4.97 µM

## O=c1ccn(COCCOS(=O)(=O)NS(=O)(=O)c2ccccc2)c(=O)[nH]1
[1]
  IC50: 3.1 µM
[2]; hela s3
  EC50: Not Active

## O=c1[nH]cc(F)c(=O)[nH]1 [FLUOROURACIL]
MX1 [3]
  Activity: 1645 mm3
MX1 [4]
  Ratio: 9.13
MX1 [5]
  inhibition in vivo at 15 mg/kg/day: 20%

## C[C@H](NS(=O)(=O)CCCOCn1ccc(=O)[nH]c1=O)c1cccc(OCC2CC2)c1
[1]
  IC50: 2.5 µM
[2]; [19]
  EC50: 4.15 µM

## C[C@@H](NS(=O)(=O)CCCOCn1ccc(=O)[nH]c1=O)c1ccc(F)c(OCC2CC2)c1
[1]
  IC50: 0.021 µM
[2]; [19]
  EC50: 0.075 µM
[6]
  AUC(0-t): 24.9 µM·h
[7]
  Cmax: 15.1 µM
[8]
  half-life: 84 min
[9]
  Tmax: 30 min
MX1 [10]
  Activity: 2698 mm3
MX1 [11]
  Ratio: 14.9
MX1 [12]
  inhibition in vivo at 300 mg/kg/day: -30.9%
MX1 [13]
  Activity: 299.7 mm3
MX1 [14]
  Ratio: 1.94
MX1 [15]
  inhibition in vivo at 300 mg/kg/day: 83%
Mus musculus
  Activity: Non-toxic
[16]
  IC50: 28.3 µM

## CC(C)(CCCOCn1ccc(=O)[nH]c1=O)NS(=O)(=O)c1cccc(OCC2CC2)c1
[1]
  IC50: 0.035 µM
[2]; [19]
  EC50: 0.18 µM

## CC(C)(NS(=O)(=O)CCCOCn1ccc(=O)[nH]c1=O)c1cccc(OCC2CC2)c1
[1]
  IC50: 0.34 µM
[2]; [19]
  EC50: 0.45 µM

## C[C@@H](NS(=O)(=O)CCCOCn1ccc(=O)[nH]c1=O)c1cccc(OCC2CC2)c1
[1]
  IC50: 0.04 µM
[2]; [19]
  EC50: 0.066 µM

## CC(C)(CCCOCn1ccc(=O)[nH]c1=O)NS(=O)(=O)c1ccccc1Cl
[1]
  IC50: 9.4 µM
[2]; [19]
  EC50: 7.93 µM

## O=c1ccn(COCCOC(c2ccccc2)(c2ccccc2)c2ccccc2)c(=O)[nH]1
[1]
  IC50: > 100 µM

## CC(NS(=O)(=O)CCCOCn1ccc(=O)[nH]c1=O)c1cccc(OCC2CC2)c1 (racemic)
[1]
  IC50: 0.062 µM
[2]; [19]
  EC50: 0.14 µM

## CC(C)(CCCOCn1ccc(=O)[nH]c1=O)NS(=O)(=O)c1cccc(Cl)c1
[1]
  IC50: 4.5 µM
[2]; [19]
  EC50: 3.96 µM

## CC(C)(CCCOCn1ccc(=O)[nH]c1=O)NS(=O)(=O)c1ccccc1
[2]; [19]
  EC50: 5.1 µM
[2]; hela s3
  EC50: Dose-dependent effect
[17]
  T/C: 96%

## O=c1ccn([C@H]2C[C@H](O)[C@@H](COP(=O)(O)CP(=O)(O)OP(=O)(O)OCc3ccccc3)O2)c(=O)[nH]1
[18]
  Ki: 300 nM

## O=c1ccn([C@H]2C[C@H](O)[C@@H](COP(=O)(O)NP(=O)(O)OP(=O)(O)O)O2)c(=O)[nH]1
[18]
  Ki: 5000 nM

## CC(C)(C)[Si](C)(C)OCCOCn1ccc(=O)[nH]c1=O
[1]
  IC50: 100 µM

## COc1ccc(S(=O)(=O)NC(C)(C)CCCOCn2ccc(=O)[nH]c2=O)cc1
[1]
  IC50: 18.2 µM
[2]; [19]
  EC50: 14.9 µM
